TAAR1 antag: antagonists of human TAAR1; CHO RD-HGA16 TAAR1, Fluo-8 calcium fluorescence, antagonist; inhibition, % at 3 µM; 360,000 compounds, 1.5% hits; AID 624466;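 active = inhibition above a per-plate cutoff, the mean inhibition of test compounds on that plate plus 3 SD, cut at about 49% in these data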;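 also: 0% = DMSO plus EC80 beta-PEA response and 100% = DMSO alone without agonist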
Target sequence (Q96RJ0 whole entry, looked up): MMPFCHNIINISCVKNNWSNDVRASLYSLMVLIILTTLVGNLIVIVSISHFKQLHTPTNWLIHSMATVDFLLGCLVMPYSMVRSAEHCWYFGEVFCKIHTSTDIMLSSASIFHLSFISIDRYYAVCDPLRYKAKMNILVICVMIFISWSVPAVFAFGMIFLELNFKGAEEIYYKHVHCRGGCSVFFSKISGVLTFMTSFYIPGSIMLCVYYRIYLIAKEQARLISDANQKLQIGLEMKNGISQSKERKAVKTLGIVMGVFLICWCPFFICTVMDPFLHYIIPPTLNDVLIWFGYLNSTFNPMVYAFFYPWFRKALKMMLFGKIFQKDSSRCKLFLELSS
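Material: CHO RD-HGA16 cells bearing hTAAR1; compound dosing: one-point dosing, 3 µM nominal final; schedule: dye loading 75 min at 37 °C, then 30 min room temperature; measured by: calcium fluorescence with Fluo-8; control set: vehicle and agonist controls; replication: n of 1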
ANO1 activ: activators or potentiators of mouse TMEM16A chloride channel | Q8BHY3 | HEK293 TMEM16A/YFP-H148Q/I152L, iodide quench fluorescence; hits give low values | B-score at 10 µM | 340,000 compounds, 0.3% hits | AID 623877;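 active = fluorescence-ratio B-score plate-corrected deviation score at least 3 library SD below zero, with starting fluorescence score within 5 deviations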;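 also: channel opened by trigger with iodide after compound preincubation; score built on the fluorescence ratio of max minus min over baseline; more negative score means more quench and so TMEM16A activation or potentiation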
TAAR1 agonist: human TAAR1 agonism. activation, % at 3 µM. CHO RD-HGA16 TAAR1, Fluo-8 calcium fluorescence; vehicle wells 0%, saturating PEA agonist 100%. Q96RJ0. AID 624467. 360,000 compounds, 0.99% hits;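 active = activation above the mean activation of all test compounds in the run plus 3 SD, cut at about 38% in these data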
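System: CHO RD-HGA16 cells carrying human TAAR1 plus Gα16; Incubation: 17-24 h seeding, 75 min 37 °C dye, 30 min RT; Measured by: Fluo-8 fluorescence, 5 s baseline then 140 s kinetic read; Control set: DMSO and PEA EC100; Replication: single well for each compound.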
CRFR2-BP ag: CRF-BP/CRF-R2 complex agonism | HEK293 CRF-R2/CRF-BP, calcium dye fluorescence (FLIPR); percent of saturating CRF peptide response | activation, % at 13.2 µM | 350,000 compounds, 0.46% hits | AID 588473;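 active = activation of at least 50%, plus an integration ratio under a set limit after plate pattern correction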;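 also: plate controls were neutral control wells without compound for no effect and CRF at EC100 for full effect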
CRFBP-R2 block: antagonists of CRF-binding protein/CRF-R2 receptor complex | HEK293 CRF-R2/CRF-BP, CRF-induced calcium fluorescence | inhibition, % at 11.8 µM | 350,000 compounds, 0.59% hits | AID 588475;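 active = inhibition of the ligand-induced calcium signal above about 50% at the single tested concentration, limit read from the data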
TMEM16A inh: inhibitors of mouse TMEM16A calcium-activated chloride channel; 310,000 compounds, 1.2% hits; Q8BHY3; normalized B-score (activity score, 25-100; higher = stronger inhibition) at 10 µM; HEK293 TMEM16A/YFP iodide influx fluorescence, ionomycin;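 active = ratio plate-corrected score three or more library SD toward inhibition, starting fluorescence score within five deviations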;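 also: score derived from kinetic fluorescence span divided by baseline fluorescence per well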
The depositor's hits bear a star; i = inactive; x = no result given. A selection: hits, their analogues and other compounds. The true share with any hit is near 3.9%.

SMILES | TAAR1 antag | ANO1 activ | TAAR1 agonist | CRFR2-BP ag | CRFBP-R2 block | TMEM16A inh
Cc1cc(OCC(=O)NCc2ccccn2)c2c(C)c(Cc3ccccc3)c(=O)oc2c1 | 7 | i | 8 | 0 | -1 | i
CCN(CC)c1ccc(/C=C/C(=O)c2ccc(Br)cc2)cc1 | 81* | i | 138* | 325* | -343 | i
COc1ccc(NC(=O)CN2C(=O)NC(C)(C3CC3)C2=O)c(OC)c1 (configuration not stated) | -1 | i | 4 | -1 | 9 | x
Cc1cc(O)c(NC(=O)c2cccc([N+](=O)[O-])c2)cc1C | 0 | i | 0 | 2 | 3 | i
CC(C)CCN1C(=O)c2ccc(C(=O)Nc3ccc(O)cc3C(=O)O)cc2C1=O | -25 | i | -1 | -1 | 10 | i
O=[N+]([O-])c1ccc(O)c(P(=O)(c2ccccc2)c2ccccc2)c1 | -13 | i | 3 | 0 | -20 | i
O=C1c2cccc3c([N+](=O)[O-])ccc(c23)C(=O)N1c1nccs1 | 45 | i | -3 | 23 | 83* | i
CC(=O)c1ccc(S(=O)(=O)N2CCC(NC(=O)Nc3cccc(F)c3)CC2)cc1 | 48 | -7.9* | 14 | -3 | 17 | i
COC(=O)c1c(NC(=O)C2COc3ccccc3O2)sc2c1CCN(C(=O)OC)C2 (configuration not stated) | 19 | x | -1 | -2 | 8 | x
NS(=O)(=O)c1ccc(CCNC(=O)COC(=O)CCc2c[nH]c3ccccc23)cc1 | -6 | i | 17 | 76* | -39 | x
CCCCNc1c(-c2cccc(-c3ccc(OC)cc3)c2)nc2cc(C)ccn12 | 55* | i | 8 | 3 | -24 | x
Cc1cccc(CCNC(=O)CCS(=O)(=O)c2cc3c(cc2C)NC(=O)CO3)c1 | -26 | i | 34 | 0 | 16 | i
CCC(=O)Nc1nc(-c2ccc3c(c2)CC(C)N3S(C)(=O)=O)cs1 (configuration not stated) | 43 | i | 10 | -1 | 20 | i
COc1cc(NC(=O)Cn2cnc(S(=O)(=O)N3CCC(C)CC3)c2)cc(OC)c1OC | -11 | i | 6 | 0 | -4 | i
OC(CNCCc1ccc(C(F)(F)F)cc1)COc1ccc2ccccc2c1 (configuration not stated) | 10 | i | 29 | 7 | -72 | i
CC(C)C[C@H](NC(=O)c1nc[nH]c1C(=O)NCCCCCNC(=O)OC(C)(C)C)C(=O)OC(C)(C)C | -3 | i | 2 | -1 | 9 | i
COC(=O)c1ccc(N2CCN(C)CC2)c(NC(=O)COc2cccc(C)c2)c1 | -9 | i | 2 | 0 | 6 | i
CN1C(=O)c2ccccc2CC12c1ccccc1C(=O)N2C (configuration not stated) | -13 | x | 4 | -1 | 4 | x
COc1ccc(C2=NOC(Cn3nc(C(=O)NCc4ccc(C)cc4)cc3-c3ccccc3)C2)cc1 (configuration not stated) | 58* | i | 12 | 6 | 7 | i
O=C(COc1ccc(Cl)cc1)Nc1ccc2c(c1)CCC2 | 10 | i | -2 | 1 | -23 | i
CC(C)(C)[C@H]1COC(=O)[C@H](Cc2ccc(F)cc2)CC/C=C/C[C@@H](CC(=O)N[C@H](CO)Cc2ccccc2)C(=O)N1 | -2 | i | 7 | -2 | -3 | x
COc1ccc(S(=O)(=O)N2CCN(C(=O)c3cc(-c4ccc(Br)cc4)n[nH]3)CC2)cc1OC | 62* | i | 10 | 1 | 1 | i
O=c1oc2c3c4c(cc2c(C(F)(F)F)c1CCN1CCOCC1)CCCN4CCC3 | 11 | i | 41* | 708 | i | i
CCOc1cc(N2CCOCC2)c(OCC)cc1NC(=O)c1c(-c2ccccc2Cl)noc1C | -12 | i | -2 | 2 | -5 | i
CC(C)(c1ccccc1)c1ccc(OCC(O)CNC2CCN(Cc3ccccc3)CC2)cc1 (configuration not stated) | 10 | i | 29 | 13 | -12 | 100*
SMILES | TAAR1 antag | ANO1 activ | TAAR1 agonist | CRFR2-BP ag | CRFBP-R2 block | TMEM16A inh
CCOc1ccc(NS(=O)(=O)c2ccc(NC(=O)C3CCCO3)cc2)cc1 (configuration not stated) | 23 | i | 39* | -1 | -13 | i
CCOC(=O)C1(CCCCCCOc2ccc(Cl)cc2)CO1 (configuration not stated) | x | x | x | x | x | 25*
Cc1ccc(NC(=O)Nc2ccc3c(c2)N(C)C(=O)CS3)nc1 | 49* | i | 24 | 0 | 2 | i
COc1ccc(CCNC(=O)CCSCc2ccccc2F)cc1OC | -7 | i | 1 | 0 | -5 | i
CC(=O)Nc1ccc(NC(=O)C(C)OC(=O)C2CCCCC2)cc1 (configuration not stated) | 12 | i | 0 | -6 | 52* | x
NC(=O)C12C(=O)NC(=O)C1(C(=O)O)C21CCCC1 (configuration not stated) | 6 | i | 2 | 0 | 2 | x
CSc1nc2ccc(NS(=O)(=O)c3ccc(Br)s3)cc2s1 | 3 | i | 8 | 0 | 5 | 25*
CCOC(=O)c1ccc(Nc2nc(C)nc3c2nnn3Cc2ccccc2)cc1 | -25 | i | 0 | 8 | -29 | i
Cn1c(C(=O)Nc2ccc3c(c2)OCO3)cc2c(=O)n(C)c3ccccc3c21 | -1 | -6.8* | 1 | -3 | 0 | i
CCOC(=O)c1cc(C)sc1NC(=O)CN1CCN(C(=O)c2ccco2)CC1 | 35 | i | 42* | -1 | 2 | i
O=C(Nc1nc(-c2ccccc2Cl)cs1)c1cccnc1 | 8 | i | 41* | -1 | -34 | i
COc1ccc(-c2nn(-c3ccccc3)cc2C(=O)N(C)CC(=O)Nc2cccc(F)c2)cc1 | 20 | i | 2 | 2 | -8 | x
O=C(Nc1ccc(-c2nc3ccccc3o2)cc1)c1cccnc1 | 50* | i | 31 | 1 | -15 | i
CC1CCCC(C)N1C(=O)CSc1ncccn1 (configuration not stated) | -15 | i | 2 | 0 | 2 | i
Cn1ncc2c(=S)[nH]c(=S)[nH]c21 | -26 | x | 0 | x | x | x
O=C(COC(=O)c1ccc(Br)o1)Nc1ccc(Br)cc1 | 9 | i | 40* | 0 | -7 | x
Cc1[nH]n(C(N)=S)c(=O)c1N=Nc1cccc([N+](=O)[O-])c1C | x | i | x | 6 | -2 | 25*
NS(=O)(=O)c1ccc(CCNc2ccn3nc(-c4cccc(C(F)(F)F)c4)cc3n2)cc1 | 61* | x | 22 | x | x | x
Cc1nn(-c2ccccc2)c(C)c1/C=N/NC(=O)CSc1nnc(SCc2ccccc2Cl)s1 | 22 | i | 2 | -4 | 12 | i
O=C(C[C@H]1C/C=C\C[C@@H](Cc2ccc(F)cc2)C(=O)O[C@H](c2ccccc2)CNC1=O)NCCO | 9 | i | 3 | 1 | 84* | x
O=C(c1nc[nH]c1C(=O)N1CCc2ccccc2C1)N1CCc2ccccc2C1 | 48 | i | 38* | -1 | -3 | x
